Assay results gathered from unrelated publications.
Protocols differ between the studies behind these lines.
CDK1 with cyclin B: Cyclin-dependent kinase 1, with cyclin B (CDK1, Homo sapiens, UniProt P06493)
CDK1: Cyclin-dependent kinase 1 (CDK1, Homo sapiens, UniProt P06493)
CDK1 with cyclin A: Cyclin-dependent kinase 1, with cyclin A (CDK1, Homo sapiens, UniProt P06493)

CCOc1cc(-c2nncn2C)ccc1Nc1ncc2cc(C)nc(NCC(C)(C)C)c2n1
inhibition (CDK1 with cyclin B; enzyme activity, inhibitor, FRET; 1 µM): 30%

O=C1Nc2ccc(Cl)cc2C1=Cc1cc(Cl)c(O)c(Cl)c1
remaining signal (CDK1 with cyclin B; cell-free assay; 0.5 µM): 96.3%

CNCc1ccc(-c2cc(-c3nc(-c4ccc(S(=O)(=O)C(C)C)cc4)cnc3N)on2)cc1
inhibition (CDK1 with cyclin B; enzyme activity, inhibitor; 2 µM): 6%

COc1cccc2c(NCc3ccccc3)nc(-n3c(N)nc4ccccc43)nc12
inhibition (CDK1; target engagement in cells, inhibitor, chemoproteomics; 20 mM): -2.6%

CN1CC(Oc2cnc(C#N)cc2-c2ccn3nc(NC(=O)C4CC4)cc3c2)C1
inhibition (CDK1 with cyclin B; enzyme activity, inhibitor; 1 µM): -8%

CC(C)c1ccc(NC(=O)c2cccs2)c(-c2nc3ccccc3[nH]c2=O)c1
activity vs control (CDK1 with cyclin B; enzyme activity, inhibitor; 1 µM): 107%

O=C(Nc1cnn(-c2csc(C(=O)NC3COC3)c2)c1)Nc1ccccc1Cl
remaining activity (Cyclin-dependent kinase 1, with cyclin E (CDK1, Homo sapiens, UniProt P06493); enzyme activity, inhibitor; 5 µM): 94.7%

CC(C)(C)c1nc2c(s1)c1nc(N)ncc1c1ccc(NS(=O)(=O)c3c(F)cccc3F)c(F)c12
remaining activity (Cyclin-dependent kinase 1, with cyclin E1 (CDK1, Homo sapiens, UniProt P06493); enzyme activity, inhibitor, radiometric; 1 µM): 83%

Nc1nc(Nc2ccc(S(N)(=O)=O)cc2)sc1C(=O)c1ccccc1[N+](=O)[O-]
inhibition (CDK1; enzyme activity, inhibitor; 0.1 µM): 90 to 93%

O=Nc1c(-c2c(O)[nH]c3ccccc23)[nH]c2ccccc12
remaining signal (CDK1 with cyclin B; cell-free assay; 0.5 µM): 68.7%

C=CC(=O)Nc1cc(Nc2nccc(Nc3cc(Cl)c(F)cc3C(C)(C)O)n2)c(OC)cc1N1CC[C@@H](N(C)C)C1
inhibition (CDK1 with cyclin B; enzyme activity, inhibitor; 1 µM): -13%

CCCS(=O)(=O)Nc1ccc(F)c(C(=O)c2c[nH]c3ncc(-c4ccc(Cl)cc4)cc23)c1F
inhibition (CDK1 with cyclin B; enzyme activity, inhibitor; 1 µM): < 10%

Cc1ccc(NC(=O)c2ccc(C)c(C(F)(F)F)c2)cc1C#Cc1nn(C2CCC(O)CC2)c2ncnc(N)c12 (stereo not shown)
remaining signal (CDK1 with cyclin B; cell-free assay; 10 µM): 104%

N#CCCc1ccc2c(c1)-c1[nH]c3ccc([N+](=O)[O-])cc3c1CC(=O)N2
remaining signal (CDK1 with cyclin B; cell-free assay; 0.5 µM): 9.89%

CCN(CC)CCNC(=O)c1c(C)[nH]c(/C=C2\C(=O)Nc3ccc(F)cc32)c1C
inhibition (CDK1 with cyclin B; enzyme activity, inhibitor; 0.3 µM): 2%

Cc1sc(C(=O)NC2COC2)cc1-n1cc(NC(=O)Nc2c(F)cccc2Cl)cn1
remaining activity (CDK1 with cyclin A; enzyme activity, inhibitor; 10 µM): 105%

c1ccc(CNc2nc(N3CCOc4ccccc43)nc3c2CCCC3)cc1
inhibition (CDK1; target engagement in cells, inhibitor, chemoproteomics; 20 mM): -6.5%

COc1cc(OC)c(C=C2C(O)=Nc3ccccc32)c(OC)c1
remaining signal (CDK1 with cyclin B; cell-free assay; 0.5 µM): 83%

CC(C)(C)c1nc(-c2cccc(NS(=O)(=O)c3c(F)cccc3F)c2F)c(-c2ccnc(N)n2)s1
remaining activity (Cyclin-dependent kinase 1, with cyclin B1 (CDK1, Homo sapiens, UniProt P06493); enzyme activity, inhibitor, radiometric; 1 µM): 89%

O=C1NC(=O)c2c1c1c3ccccc3[nH]c1n1cncc21
remaining signal (CDK1 with cyclin B; cell-free assay; 0.5 µM): 85.5%

COc1cc2ncnc(Nc3ccc(Oc4ccccc4)cc3C)c2cc1OC
inhibition (CDK1 with cyclin B; enzyme activity, inhibitor; 1 µM): 3%

CNC(=O)c1cc(Oc2ccc(NC(=O)Nc3ccc(Cl)c(C(F)(F)F)c3)cc2)ccn1
inhibition (CDK1 with cyclin B; enzyme activity, inhibitor; 0.3 µM): -5%

O=C1NC(=O)c2cc(Nc3ccc(F)cc3)c(Nc3ccc(F)cc3)cc21
remaining signal (CDK1 with cyclin A; cell-free assay; 0.5 µM): 96.1%

O=C(Nc1cnn(-c2csc(C(=O)NC3COC3)c2)c1)Nc1c(F)cccc1Cl
remaining activity (CDK1 with cyclin B; enzyme activity, inhibitor; 5 µM): 105%

CC(C)n1cnc2c(Nc3cccc(Cl)c3)nc(NCCO)nc21
remaining signal (CDK1 with cyclin A; cell-free assay; 0.5 µM): 78.5%

CC(C)(O)[C@H]1CC[C@H](Nc2ccc3ncc(-c4cccc(C(F)(F)F)c4)n3n2)CC1
remaining activity (CDK1 with cyclin A; enzyme activity, inhibitor; 1 µM): 95.4%

CC(C)[C@H](CO)Nc1nc(Nc2cccc(Cl)c2)c2ncn(C(C)C)c2n1
remaining signal (CDK1 with cyclin A; cell-free assay; 0.5 µM): 31.7%

Cc1ccc(Nc2nccc(N(C)c3ccc4c(C)n(C)nc4c3)n2)cc1S(N)(=O)=O
inhibition (CDK1 with cyclin B; enzyme activity, inhibitor; 0.3 µM): 14%
